One test concerns NCI-H460. Nature of the test: Cytotoxicity against human H460 cells assessed as reduction in cell viability after 48 hrs by alamar blue assay. It is filed as functional, cell-based. (In general: Alamar Blue is a resazurin reagent that responds to reducing activity.)
For test [1], the system named is HeLa. The test can be described thus: Cytotoxicity against human HeLa cells assessed as cell viability at 1600 uM after 48 hrs by alamar blue assay relative to control. The class given is functional. Particulars: read-out: Activity. A digest of the protocol: (§1)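 HeLa cells in MEM with 10% FBS, 1% NEAA, 2 mM glutamine and 1% antibiotic-antimycotic were seeded at 1 x 10^5 cells/ml and grown 24 h at 37°C, 5% CO2. They were exposed 48 h to compound serially diluted in growth medium, in duplicate wells. Alamar Blue was added for 3 h, then 30 min at room temperature, and fluorescence read at ex 544/em 590 nm. Values are % of DMSO-only control, means ± SEM, with ANOVA and Dunnett's test.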

Test [2] deals with HeLa. Nature of the test: Cytotoxicity against human HeLa cells assessed as loss of cells after 48 hrs by inverted microscopic analysis. The class given is functional, cell-based. In short, it runs like this:
(§2)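 HeLa cultures were treated 48 h with increasing compound concentrations in growth medium, with controls given growth medium only. Bright-field images were then taken on an inverted microscope at x10 and examined for cell loss and rounding of remaining cells.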

Test [3] relates to HeLa. The test can be described thus: Cytotoxicity against human HeLa cells assessed as cell viability at 800 uM after 48 hrs by alamar blue assay relative to control. It is filed as functional. As to conditions: read-out: Activity. A digest of the protocol:
as §1

The next test relates to PC-3. The test can be described thus: Cytotoxicity against human PC3 cells assessed as reduction in cell viability after 48 hrs by alamar blue assay. The class given is functional, cell-based.
In test [4] the test system is HeLa. Nature of the test: Cytotoxicity against human HeLa cells assessed as cell rounding after 48 hrs by inverted microscopic analysis. It is filed as functional, cell-based. A digest of the protocol:
as §2

The structures appear in SMILES notation. Activity calls are given as the source filed them. The rule behind the calls is not given here.

Regarding `COc1cc(/C=C/C(=O)OC(=O)/C=C/c2ccc(O)c(OC)c2)ccc1O`, the outcome in the test with NCI-H460 and in the test with PC-3 was inactive. In the test on HeLa [1], the viability at 1600 µM was 5.3%. Besides, the Activity result in the test with HeLa [2] and in the test on HeLa [4] was “Dose-dependent effect” throughout. Also, the viability at 800 µM in the test with HeLa [3] was determined as 22.3%.

With `COC(=O)[C@@]1(OC(=O)/C=C/c2ccc(O)c(O)c2)C[C@@H](O)[C@@H](OC(=O)/C=C/c2ccc(O)c(O)c2)[C@H](OC(=O)/C=C/c2ccc(O)c(O)c2)C1`, the result with NCI-H460 and in the test on PC-3 was inactive. In the test on HeLa [1], the viability at 1600 µM turned out to be 19.6%. Besides, the Activity entry with HeLa [2] and in the test on HeLa [4] was “Dose-dependent effect” in each case. In addition, in the test on HeLa [3], the viability at 800 µM came out at 71%.

For the origin of these results see ChEMBL document CHEMBL3822452, “Polyphenolic compounds with anti-tumour potential from Corchorus olitorius (L.) Tiliaceae, a Nigerian leaf vegetable” (2016).
